Source: publication PMC3220529 (The Journal of Biological Chemistry, 2011)
Entries after “also recorded” stand apart in the source; their conditions may differ.

Legend:
S100A10 [1] = type: binding, rabbit; settings: absence of annexin A2 peptide; data not shown
A10A2 = experiment: Peptide array of AHNAK C terminus probed with Alexa Fluor 680-A10A2; type: binding, rabbit; settings: 18-residue peptides shifted by 3 residues, Alexa-A10A2 0.2 μM, 2 h, 700 nm
Procedure, shortened: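 330 spots of 18-residue AHNAK peptides (residues 4884–5890, 3-residue offset) were Fmoc-synthesized on […]. Membranes were methanol-hydrated, washed in TBS + 0.05% Tween, and blocked 1 h with skim milk. A10A2 is a rabbit S100A10(C82S)–annexin A2 hybrid made in E. coli.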

[2] = target: T1, A10A2 hybrid protein (dimer) (Oryctolagus cuniculus, UniProt Q6SQH4, C83S); experiment: Isothermal titration calorimetry of AHNAK5 into A10A2; type: binding, rabbit
[3] = target: T1, A10A2 hybrid protein (dimer); experiment: Fluorescence titration of acrylodan-labeled A10A2 with AHNAK5; type: binding, rabbit; settings: shifted from near 495 nm; intensity decreased; pH 7.4
Procedure, shortened: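 Rabbit S100A10(C82S)–annexin A2 hybrid was made as a GST fusion in E. coli, cleaved with PreScission, and labelled with acrylodan. 167 nM labelled protein in 20 mM Tris-HCl, 120 mM NaCl, 1 mM DTT, pH 7.4, was stirred at room temperature. Peptide was added stepwise with 2 min stirring each. Excitation 375 nm, emission 400–600 nm, ΔF at 500 nm. Duplicate titrations were globally fit 1:1 for Kd.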

S100A10-annexin A2 = S100A10-annexin A2 (Oryctolagus cuniculus, UniProt Q6SQH4, C83S); experiment: Overall binding of AHNAK5 to S100A10-annexin A2; parameters: species or system rabbit; settings: S100A10 without annexin A2 peptide; discussion statement
S100A10 [4] = experiment: Fluorescence titration of acrylodan-labeled S100A10 with AHNAK5; type: binding, rabbit; settings: absence of annexin A2 peptide
[5] = target: S100A10-annexin A2 hybrid protein (A10A2) dimer (Oryctolagus cuniculus, UniProt Q6SQH4, C83S); experiment: NMR titration; type: binding, rabbit; settings: pH 7.0
[6] = target: S100A10^C82S (rabbit S100A10 with Cys82 changed to Ser) (rabbit); experiment: native MS
[7] = target: S100A10^C82S-annexin A2 hybrid protein (A10A2) (rabbit | not stated); experiment: native MS
[8] = target: S100A10^C82S-annexin A2 hybrid protein (A10A2) (rabbit | not stated); experiment: ITC
[9] = target: S100A10^C82S-annexin A2 hybrid protein (A10A2) (rabbit | not stated); experiment: NMR titration
[10] = target: acrylodan-labeled A10A2 hybrid protein (rabbit | not stated); experiment: other fluorescence titration
[11] = target: non-covalent complex of S100A10 (C82S) dimer with two annexin A2 peptides (residues 1-15) (rabbit | not stated); experiment: native MS

Ac-GKVTFPKMKIPKFTFSGREL-NH2 [AHNAK5]
interaction with S100A10 without annexin A2, NMR (S100A10 [1]): did not show an interaction between S100A10 and AHNAK5; also recorded: no evidence for interaction of AHNAK5 with S100A10 in the absence of annexin A2 | precipitation during titration of S100A10 with AHNAK5 (S100A10 [1]): prone to precipitation | A10A2 binding in peptide array (intensity, words) (A10A2): strong interaction with A10A2 | entropy change ([2]; ITC): positive entropy change | ΔH (binding enthalpy) ([2]; ITC, 35 °C, pH 7.2): -41.9 ± 0.4 kJ/mol | ΔS (entropy change) ([2]; ITC, 35 °C, pH 7.2): 0.0084 kJ/mol | n (binding sites), ITC ([2]; single binding site fit, 35 °C, pH 7.2): 1.02 | acrylodan-A10A2 fluorescence maximum upon addition of AHNAK5 [3]: 500 nm | interaction in experiments lacking annexin A2 peptide (summary) (S100A10-annexin A2): little or no observable interaction | interaction with S100A10, fluorescence (S100A10 [4]): little wavelength shift, suggestive of a poor interaction | exchange regime / peak doubling on AHNAK5 binding, A10A2 ([5]; 1H-15N HSQC, 0.5 mM A10A2 (protomer), 0.25 mM AHNAK5, 35 °C): disappearance of peaks from S100A10 and the appearance of new resonances on the slow exchange time scale; also recorded: resonances from the annexin A2 portion of A10A2 also exhibited peak doubling | stoichiometry AHNAK5 : A10A2 dimer, NMR ([5]; inflection point of peak intensity changes, 35 °C): one AHNAK5 peptide to one A10A2 dimer

S100A10^C82S (rabbit S100A10 with Cys82 changed to Ser) (natural protein)
stoichiometry N [6]: 2

S100A10^C82S-annexin A2 hybrid protein (A10A2)
stoichiometry N [7]: 2

sequence a: AHNAK array region Thr4917–Gly4940 (overlapping 18-residue peptides) (TAPDVDLHLKAPKIGFSGPKLEGG)
A10A2 binding in peptide array (intensity, words) (A10A2): best interaction with A10A2

sequence b: AHNAK array region Asp4959–Pro4994; most intense spot 4968–4985 (DSPDINIEGPDVKIPKFKKPKFGFGAKSPKADIKSP)
A10A2 binding in peptide array (intensity, words) (A10A2): best interaction with A10A2; also recorded: most intense binding at any one spot

sequence c: AHNAK array region Pro5220–Ile5243 (PDVDLQGPEAKIKFPKFSMPKIGI)
A10A2 binding in peptide array (intensity, words) (A10A2): best interaction with A10A2

sequence d: AHNAK array region Asn5607–Ile5633 (NLDTSKFAGGLHFSGPKVEGGVKGGQI)
A10A2 binding in peptide array (intensity, words) (A10A2): best interaction with A10A2

sequence e: AHNAK array region Gly5652–Gly5675; most intense spot 5652–5669 (GSGKVTFPKMKIPKFTFSGRELVG)
A10A2 binding in peptide array (intensity, words) (A10A2): best interaction with A10A2; also recorded: most intense binding at any one spot

sequence f: AHNAK array region Ser5703–Thr5729 (SEVKLKKSKIKMPKFNFSKPKGKGGVT)
A10A2 binding in peptide array (intensity, words) (A10A2): best interaction with A10A2

sequence g: AHNAK array region Ala5757–Ser5780 (AEAEASSPKGKFSLFKSKKPRHRS)
A10A2 binding in peptide array (intensity, words) (A10A2): best interaction with A10A2

sequence h: AHNAK array region Leu5808–Glu5837 (LEGGKVKGKHGKLKFGTFGGLGSKSKGHYE)
A10A2 binding in peptide array (intensity, words) (A10A2): best interaction with A10A2

Ac-GKVTFPKMKIPKFTFSGREL-NH2 [AHNAK5 peptide (AHNAK residues Gly5654-Leu5673)]
Kd [8]: 0.028 µM | dH [8]: -41.9 kJ/mol | stoichiometry N (AHNAK5 per A10A2 dimer) [8]: 1.02 | Kd [9]: < 1 µM | stoichiometry N (AHNAK5 per A10A2 dimer) [9]: 1 | Kd [10]: 0.035 µM | stoichiometry N [11]: 1 | stoichiometry N (AHNAK5 per A10A2 dimer) [7]: 1

Ac-STVHEILSKLSLEGD-NH2 [annexin A2 peptide (residues 1-15)]
stoichiometry N (annexin A2 peptides per S100A10 dimer) [6]: 2
